From ChEMBL document CHEMBL4765235, “Discovery of N-[Bis(4-methoxyphenyl)methyl]-4-hydroxy-2-(pyridazin-3-yl)pyrimidine-5-carboxamide (MK-8617), an Orally Active Pan-Inhibitor of Hypoxia-Inducible Factor Prolyl Hydroxylase 1-3 (HIF PHD1-3) for the Treatment of Anemia” (J Med Chem, 2016) come the findings set out here.

Series [1] in a line: In vivo inhibition of HIF-PHD2 in C57BL/6 mouse assessed as serum erythropoietin level at 15 mg/kg, iv measured after 4 hrs. The format is functional. Summed up:
(§1)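 Mouse pharmacodynamic EPO assay (MoPED). Compound dosed iv; serum EPO measured 4 hr after dosing and reported in pg/mL. Minimum effective dose is the lowest dose giving EPO elevation.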

Series [2] can be described thus: Oral bioavailability in rat at 2 mg/kg. The format is ADME, organism-based. To be noted: in vivo.
Series [3] in a line: Half life in rat at 2 mg/kg, po or 1 mg/kg, iv. It counts as ADME, organism-based. To be noted: in vivo.
Series [4] is described as follows: In vivo inhibition of HIF-PHD2 in C57BL/6 mouse assessed as serum erythropoietin level at 5 mg/kg, iv measured after 4 hrs. It counts as functional. In short, it runs like this:
as §1

Series [5] deals with T1, Egl nine homolog 1 (Homo sapiens, UniProt Q9GZT9). In words: Inhibition of FLAG-tagged full-length HIF-PHD2 (unknown origin) expressed in baculovirus infected Sf9 cells using 2-oxoglutarate and HIF1alpha biotinyl-DLDLEMLAPYIPMDDDFQL as peptide substrates preincubated for 30 mins followed by substrate addition and measured after 2 hrs by LANCE assay.
Series [6] in a line: Half life in dog at 1 mg/kg, po or 0.5 mg/kg, iv. To be noted: in vivo. The format is ADME, organism-based, Canis lupus familiaris. Summed up:
(§2)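 Single-dose PK at 1 mg/kg po and 0.5 mg/kg iv. Mouse clearance is from blood; dog and rhesus clearance is from plasma. Mouse vehicle, both routes: DMSO:PEG400:water (5:40:55, v/v/v). Dog and monkey iv vehicle: PEG200:12%HPCD:water (30:12:58 v/v/v). Dog and monkey po vehicle: Imwitor:Tween (1:1 w/w).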

Series [7] in a line: In vivo inhibition of HIF-PHD2 in iv dosed C57BL/6 mouse assessed as minimum effective dose causing increase in serum erythropoietin levels measured after 4 hrs. The format is functional. The settings on record: C57BL/6, iv, read-out: MED. In short, it runs like this: as §1
The nature of series [8]: In vivo inhibition of HIF-PHD2 in C57BL/6 mouse assessed as serum erythropoietin level at 50 mg/kg, iv measured after 4 hrs. The format is functional. Summed up: as §1
Series [9] in a line: Oral bioavailability in mouse at 2 mg/kg. The format is ADME, organism-based. To be noted: in vivo.
Series [10] can be described thus: Cmax in mouse at 2 mg/kg, po or 1 mg/kg, iv. The format is ADME, organism-based. Also on record: dose 2 mg/kg. To be noted: in vivo.
A short description of series [11]: Clearance in mouse at 2 mg/kg, po or 1 mg/kg, iv. It counts as ADME, organism-based. To be noted: in vivo.
Series [12] is described as follows: Volume of distribution at steady state in mouse at 2 mg/kg, po or 1 mg/kg, iv. The settings on record: in vivo, read-out: Vdss. The format is ADME, organism-based.
A short description of series [13]: Half life in mouse at 2 mg/kg, po or 1 mg/kg, iv. It counts as ADME, organism-based. To be noted: in vivo.
Series [14] can be described thus: Protein binding in mouse plasma assessed as unbound fraction at 2 mg/kg, po or 1 mg/kg, iv. It counts as ADME, organism-based. To be noted: read-out: PPB.
The nature of series [15]: Cmax in rat at 2 mg/kg, po or 1 mg/kg, iv. It counts as ADME, organism-based. Also on record: dose 2 mg/kg. To be noted: in vivo.
Series [16] can be described thus: Clearance in rat at 2 mg/kg, po or 1 mg/kg, iv. The format is ADME, organism-based. To be noted: in vivo.
Series [17] can be described thus: Volume of distribution at steady state in rat at 2 mg/kg, po or 1 mg/kg, iv. The format is ADME, organism-based. The settings on record: in vivo, read-out: Vdss.
Series [18] can be described thus: Protein binding in rat plasma assessed as unbound fraction at 2 mg/kg, po or 1 mg/kg, iv. It counts as ADME, organism-based. The settings on record: read-out: PPB.
The nature of series [19]: Oral bioavailability in dog at 1 mg/kg. It counts as ADME, organism-based, Canis lupus familiaris. The settings on record: in vivo. In short, it runs like this:
(§3)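 Dog and rhesus monkey dosed 1 mg/kg po and 0.5 mg/kg iv. The iv vehicle was PEG200:12%HPCD:water (30:12:58 v/v/v); the po vehicle was Imwitor:Tween (1:1 w/w). Clearance was measured in plasma. Protein binding was measured in 100% serum.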

Series [20] can be described thus: Cmax in dog at 1 mg/kg, po or 0.5 mg/kg, iv. The format is ADME, organism-based, Canis lupus familiaris. The settings on record: in vivo. Also on record: dose 1 mg/kg. Summed up: as §2
A short description of series [21]: Clearance in dog at 1 mg/kg, po or 0.5 mg/kg, iv. The format is ADME, organism-based, Canis lupus familiaris. To be noted: in vivo. Summed up: as §2
Series [22] in a line: Volume of distribution at steady state in dog at 1 mg/kg, po or 0.5 mg/kg, iv. To be noted: in vivo, read-out: Vdss. The format is ADME, organism-based, Canis lupus familiaris. In short, it runs like this: as §3
Series [23] is described as follows: Protein binding in dog plasma assessed as unbound fraction at 1 mg/kg, po or 0.5 mg/kg, iv. The format is ADME, organism-based, Canis lupus familiaris. The settings on record: read-out: PPB.
Series [24] in a line: Oral bioavailability in rhesus monkey at 1 mg/kg. It counts as ADME, organism-based, Macaca mulatta. The settings on record: in vivo. In short, it runs like this: as §3
Series [25] is described as follows: Cmax in rhesus monkey at 1 mg/kg, po or 0.5 mg/kg, iv. It counts as ADME, organism-based, Macaca mulatta. The settings on record: in vivo. Also on record: dose 1 mg/kg. In short, it runs like this:
as §2

Series [26] in a line: Clearance in rhesus monkey at 1 mg/kg, po or 0.5 mg/kg, iv. It counts as ADME, organism-based, Macaca mulatta. To be noted: in vivo. Summed up: as §2
Series [27] can be described thus: Volume of distribution at steady state in rhesus monkey at 1 mg/kg, po or 0.5 mg/kg, iv. The settings on record: in vivo, read-out: Vdss. It counts as ADME, organism-based, Macaca mulatta. Summed up: as §3
The nature of series [28]: Half life in rhesus monkey at 1 mg/kg, po or 0.5 mg/kg, iv. The format is ADME, organism-based, Macaca mulatta. The settings on record: in vivo. In short, it runs like this:
as §2

Series [29] can be described thus: Protein binding in rhesus monkey plasma assessed as unbound fraction at 1 mg/kg, po or 0.5 mg/kg, iv. The format is ADME, organism-based, Macaca mulatta. To be noted: read-out: PPB.
Series [30] is described as follows: In vivo inhibition of HIF-PHD2 in C57BL/6 mouse assessed as serum erythropoietin level at 1.5 mg/kg, iv measured after 4 hrs. The format is functional. In short, it runs like this: as §1
Series [31] in a line: In vivo inhibition of HIF-PHD2 in C57BL/6 mouse assessed as serum erythropoietin level at 100 mg/kg, iv measured after 4 hrs. The format is functional. In short, it runs like this:
as §1

Series [32] addresses Voltage-gated inwardly rectifying potassium channel KCNH2 (Homo sapiens, UniProt Q12809). In words: Inhibition of human ERG.
Series [33] can be described thus: Plasma clearance in rat at 2 mg/kg, po or 1 mg/kg, iv. The format is ADME, organism-based.
For series [34], the target named is T1, Egl nine homolog 1. In words: Inhibition of HIF-PHD2 (unknown origin).

Voltage-gated inwardly rectifying potassium channel KCNH2, sequence (Q12809 whole entry): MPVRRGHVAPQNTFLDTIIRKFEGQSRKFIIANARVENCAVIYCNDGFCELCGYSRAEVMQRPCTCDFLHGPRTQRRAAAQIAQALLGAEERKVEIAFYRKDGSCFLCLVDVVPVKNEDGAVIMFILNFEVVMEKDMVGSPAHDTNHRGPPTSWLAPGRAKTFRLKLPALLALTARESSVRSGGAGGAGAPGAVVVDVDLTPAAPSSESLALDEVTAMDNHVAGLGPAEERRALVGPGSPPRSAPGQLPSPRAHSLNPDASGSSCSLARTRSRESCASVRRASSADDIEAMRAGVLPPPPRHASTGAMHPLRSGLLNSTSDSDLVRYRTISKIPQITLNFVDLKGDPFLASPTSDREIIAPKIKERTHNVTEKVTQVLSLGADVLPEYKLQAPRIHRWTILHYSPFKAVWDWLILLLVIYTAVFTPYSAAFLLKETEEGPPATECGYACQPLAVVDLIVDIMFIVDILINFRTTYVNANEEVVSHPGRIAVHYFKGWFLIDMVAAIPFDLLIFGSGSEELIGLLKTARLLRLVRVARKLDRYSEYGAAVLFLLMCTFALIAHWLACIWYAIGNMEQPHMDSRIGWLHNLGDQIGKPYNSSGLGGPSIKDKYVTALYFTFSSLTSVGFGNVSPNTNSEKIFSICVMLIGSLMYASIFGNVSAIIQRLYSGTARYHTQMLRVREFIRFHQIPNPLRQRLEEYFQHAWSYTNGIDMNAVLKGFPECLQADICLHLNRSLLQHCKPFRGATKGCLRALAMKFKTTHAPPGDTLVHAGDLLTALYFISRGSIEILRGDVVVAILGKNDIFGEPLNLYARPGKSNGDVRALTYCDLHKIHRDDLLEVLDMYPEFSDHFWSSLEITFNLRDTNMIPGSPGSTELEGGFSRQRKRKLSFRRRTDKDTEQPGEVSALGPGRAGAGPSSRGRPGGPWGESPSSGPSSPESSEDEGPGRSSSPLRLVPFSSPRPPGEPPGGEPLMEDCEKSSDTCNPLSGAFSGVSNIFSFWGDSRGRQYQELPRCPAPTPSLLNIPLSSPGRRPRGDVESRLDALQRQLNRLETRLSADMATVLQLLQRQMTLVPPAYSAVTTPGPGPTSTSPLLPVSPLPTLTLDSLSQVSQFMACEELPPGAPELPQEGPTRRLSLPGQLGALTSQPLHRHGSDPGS
T1 sequence (Q9GZT9 whole entry): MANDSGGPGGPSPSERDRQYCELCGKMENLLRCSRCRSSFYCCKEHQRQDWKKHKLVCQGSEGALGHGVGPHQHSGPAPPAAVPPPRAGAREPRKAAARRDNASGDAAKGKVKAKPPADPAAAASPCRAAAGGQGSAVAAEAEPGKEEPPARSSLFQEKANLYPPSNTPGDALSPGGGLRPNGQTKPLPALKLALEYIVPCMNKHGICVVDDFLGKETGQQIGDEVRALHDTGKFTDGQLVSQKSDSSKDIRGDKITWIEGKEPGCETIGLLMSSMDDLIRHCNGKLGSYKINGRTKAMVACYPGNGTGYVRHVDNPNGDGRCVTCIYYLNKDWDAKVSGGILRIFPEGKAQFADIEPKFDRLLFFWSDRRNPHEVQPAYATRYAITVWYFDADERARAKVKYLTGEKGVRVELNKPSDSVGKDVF

In the case of `CC(C)(NC(=O)c1cnc(-n2cc(C(=O)O)cn2)nc1O)c1ccccc1`, the Activity in series [1] came to 1900 pg/mL. Further, in series [2], the bioavailability (as a rule, dose-corrected exposure relative to a reference, in per cent) was 3%. Also, in series [3], the half-life (as a rule, the time in which the quantity being followed falls by half) is 2.1 h.

Consider `O=C(NC(c1ccccc1)c1ccccc1)c1cnc(-n2cccn2)nc1O`, for which, in series [1], the Activity was found to be 2900 pg/mL.

On to `C[C@H](NC(=O)c1cnc(-n2cccn2)nc1O)c1ccccc1`, for which the figures for the Activity in [4] and in [1] were 690 pg/mL and 10000 pg/mL, respectively.

Regarding `CC(C)(NC(=O)c1cnc(-c2ccc(C(F)(F)F)cn2)nc1O)c1ccccc1`, the half-maximal inhibitory concentration (IC50) – broadly, the concentration that inhibits the measured activity by half – at Egl nine homolog 1 [5] was over 2700 nM.

For `C[C@H](NC(=O)c1cnc(-n2cccn2)nc1O)c1ccc(F)cc1`, the Activity in series [1] is 16000 pg/mL. In [6], this molecule gave a half-life of 60 h.

For `C[C@@H](NC(=O)c1cnc(-n2cccn2)nc1O)c1ccc(F)cc1`, the Activity in [1] stood at 350 pg/mL.

For the molecule `CC(C)(NC(=O)c1cnc(-c2cc(C(=O)O)ccn2)nc1O)c1ccccc1`, in series [7], the minimal effective dose came to 15 mg/kg. Further, the Activity in series [1] was 220 pg/mL. Moreover, in [2], the bioavailability turned out to be 5%. Further, the half-life in series [3] is 0.23 h.

For `CC(C)(NC(=O)c1cnc(-n2cccn2)nc1O)c1ccccc1`, the Activity was 460 pg/mL in series [4], 5000 pg/mL in series [1] and 24000 pg/mL in series [8]. The bioavailability in series [9] is 98%; in [2], 99%; in series [19], 61%; in series [24], 71%. Moreover, the maximum concentration (Cmax) – broadly, the maximum level reached in the sampled fluid or tissue – stood at 30 µM in series [10], 49 µM in series [15], 11 µM in series [20] and 22 µM in [25]. The clearance in series [11] came to 1 mL/min/kg; in series [16], 0.2 mL/min/kg; in series [21] it was 0.004 mL/min/kg; in series [26], 0.001 mL/min/kg. For the same molecule, the Vd was determined as 0.3 L/kg in [12], 0.06 L/kg in [17], 0.1 L/kg in series [22] and 0.13 L/kg in series [27]. The half-life in [13] was 3.7 h; in series [3], 4.2 h; in series [6], over 100 h; in [28] it was 95 h. In addition, the fraction unbound in series [14] stood at 0.093; in series [18] it was 0.012; in [23] it was 0.027; in series [29] it was 0.004.

Regarding `COc1ccc([C@H](C)NC(=O)c2cnc(-n3cccn3)nc2O)cc1`, the Activity in series [1] amounted to 5300 pg/mL. Also, in series [6], the half-life was 94 h.

For the molecule `O=C(NCc1ccc(OC(F)(F)F)cc1)c1cnc(-n2cccn2)nc1O`, the figures for the Activity in series [1] and in series [8] were 180 pg/mL and 8900 pg/mL, respectively.

`COc1ccc(C(NC(=O)c2cnc(-n3cccn3)nc2O)c2ccc(OC)cc2)cc1`: the minimal effective dose in series [7] is 1.5 mg/kg. Moreover, the Activity in series [4] came out at 740 pg/mL; in series [1] it was 31000 pg/mL; in [30] it was 190 pg/mL.

Regarding `CC(C)(NC(=O)c1cnc(-c2cscn2)nc1O)c1ccccc1`, in [31], the Activity was 2100 pg/mL. The same molecule had a bioavailability in series [2] of 61%. The molecule also had a half-life in series [3] of 2.9 h.

As to `O=C(NCc1ccc(F)cc1)c1cnc(-c2ccccn2)nc1O`, in [7], the minimal effective dose is 100 mg/kg. In series [31], the Activity amounted to 1200 pg/mL. The results for the half-inhibitory concentration (IC50) (in series [32]; against Egl nine homolog 1 [34]) were over 30000 nM and 110 nM, respectively. Besides, the bioavailability in series [2] was 67%. Besides, in series [17], the Vd came out at 0.35 L/kg. For the same molecule, the half-life in [3] was 3.3 h. Moreover, the clearance in series [33] worked out at 2 mL/min/kg.

As for `O=C(NC(c1ccccc1)c1ccccc1)c1cnc(-c2cccnn2)nc1O`, the Activity in series [4] turned out to be 380 pg/mL; in [1], 1600 pg/mL. The IC50 in [32] is over 30000 nM.

`O=C(NCc1ccc(-c2ccccc2)cc1)c1cnc(-n2cccn2)nc1O` had a half-life in series [6] of 143 h.

Take `O=C(NCc1ccc(Cl)cc1)c1cnc(-n2cccn2)nc1O`: the Activity in [1] was found to be 1100 pg/mL.

For the molecule `Cc1nc(-c2ncc(C(=O)NC(C)(C)c3ccccc3)c(O)n2)cs1`, the Activity in [31] amounted to 110 pg/mL.

`C[C@@H](NC(=O)c1cnc(-n2cccn2)nc1O)c1ccccc1`: the Activity in [1] was determined as 322 pg/mL.
